Data taken from ChEMBL document CHEMBL3853298, “Total synthesis and in vitro bioevaluation of clavaminols A, C, H & deacetyl clavaminol H as potential chemotherapeutic and antibiofilm agents” (Eur J Med Chem, 2016).
≈ marks a conversion by molar mass, not a printed value. Calls of active or inactive are those of the source. The calls are words filed in the database; no cut-off is given here.

How the values were obtained:
Candida albicans [1] = assay: Antifungal activity against Candida albicans MTCC 7315 after 24 hrs by well diffusion method; type: functional; conditions: MTCC 7315, 24 h
Procedure, shortened: (§1)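 Candida/Issatchenkia lawns (0.1 mL suspension) on Mueller-Hinton agar; 6.0 mm bored wells receive compound across a 250 to 0.48 per-well dose range, methanol as negative control. Plates kept 24 h at 30 °C. MIC is the lowest concentration producing a visible inhibition zone. Duplicate runs, mean values.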

Candida albicans [2] = assay: Fungicidal activity against Candida albicans MTCC 7315 after 24 hrs; type: functional; conditions: MTCC 7315, 24 h
Procedure, shortened: (§2)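 Candida grown overnight in Mueller Hinton broth. Compound serially diluted in the same broth from 150 to 0 and inoculated to a final 1.5 × 10^8 CFU/mL (0.5 McFarland), then 24 h at 37 °C. Tube contents plated onto Mueller Hinton agar for 24 h at 37 °C. MFC is the lowest concentration killing the yeast. Duplicates.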

Pichia sporocuriosa = assay: Antifungal activity against Issatchenkia hanoiensis MTCC 4755 after 24 hrs by well diffusion method; type: functional; conditions: MTCC 4755, 24 h; procedure, shortened: as §1
Micrococcus luteus = assay: Induction of intracellular ROS accumulation in Micrococcus luteus MTCC 2470 sessile biofilm cells at 2 to 4 ug/ml after 24 hrs by DCFH-DA staining-based assay; type: functional, cell-based
Procedure, shortened: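 Intracellular ROS was measured in M. luteus MTCC 2470 biofilms grown in 24-well plates. Mature biofilms were treated and incubated 24 h at 30 °C together with […] DCFH-DA. Well contents were centrifuged at 5000 × g for 10 min. Fluorescence (ex 485/em 535 nm) was read separately for supernatant and for sessile cells resuspended in PBS. Triplicate, mean ± S.D.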

Candida albicans [3] = assay: Antifungal activity against Candida albicans MTCC 3958 after 24 hrs by well diffusion method; type: functional; conditions: MTCC 3958, 24 h; procedure, shortened: as §1
Pseudomonas aeruginosa [4] = assay: Antibacterial activity against Pseudomonas aeruginosa MTCC 2453 after 24 hrs by well diffusion method; type: functional; conditions: MTCC 2453, 24 h
Procedure, shortened: (§3)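 Bacteria spread (0.1 mL suspension) on Mueller-Hinton agar; 6.0 mm wells loaded with compound over a 250 to 0.48 per-well dose range, methanol as negative control. Incubated 24 h at 37 °C. MIC taken as the lowest concentration still giving an inhibition zone. Duplicates, mean reported.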

Staphylococcus aureus [5] = assay: Antibacterial activity against Staphylococcus aureus MTCC 96 after 24 hrs by well diffusion method; type: functional; conditions: MTCC 96, 24 h; procedure, shortened: as §3
Raoultella planticola [6] = assay: Bactericidal activity against Klebsiella planticola MTCC 530 after 24 hrs; type: functional; conditions: MTCC 530, 24 h
Procedure, shortened: (§4)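 Broth macrodilution in Mueller Hinton broth, compound serially diluted from 150 down to 0. Overnight bacterial culture added to a final 1.5 × 10^8 CFU/mL (0.5 McFarland), 24 h at 37 °C. Suspension then subcultured onto Mueller Hinton agar for 24 h at 37 °C. MBC is the lowest concentration killing the strain. Duplicates.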

Bacillus subtilis = assay: Antibacterial activity against Bacillus subtilis MTCC 121 after 24 hrs by well diffusion method; type: functional; conditions: MTCC 121, 24 h; procedure, shortened: as §3
[Candida] aaseri = Fungicidal activity against Candida aaseri MTCC 1962 after 24 hrs; type: functional; conditions: Yamadazyma aaseri, MTCC 1962, 24 h; procedure, shortened: as §2
[7] = Antifungal activity against Candida krusei MTCC 3020 after 24 hrs by well diffusion method; type: functional; conditions: Pichia kudriavzevii; procedure, shortened: as §1
Candida albicans [8] = assay: Antifungal activity against Candida albicans MTCC 183 after 24 hrs by well diffusion method; type: functional; conditions: MTCC 183, 24 h; procedure, shortened: as §1
Candida albicans [9] = assay: Antifungal activity against Candida albicans MTCC 3017 after 24 hrs by well diffusion method; type: functional; conditions: MTCC 3017, 24 h; procedure, shortened: as §1
[10] = Cytotoxicity against human DU145 cells assessed as cell growth inhibition by MTT assay; type: functional, cell-based; conditions: DU-145
Candida albicans [11] = assay: Antifungal activity against Candida albicans MTCC 4748 after 24 hrs by well diffusion method; type: functional; conditions: MTCC 4748, 24 h; procedure, shortened: as §1
Raoultella planticola [12] = assay: Antibiofilm activity against Klebsiella planticola MTCC 530 incubated for 24 hrs under static condition by crystal violet staining-based assay; type: functional
Procedure, shortened: (§5)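 Strains grown overnight in tryptone soy broth with 0.5% glucose. Compound (250 to 0) mixed with inoculum at 5 × 10^5 CFU/mL in polystyrene microtiter plates. Non-adherent cells washed off with PBS; wells stained with 0.1% crystal violet, dye solubilised in 95% ethanol, absorbance read at 540 nm. IC50 for 50% biofilm inhibition taken from dose-response curves. Triplicates, mean ± S.D.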

Pichia kudriavzevii = assay: Fungicidal activity against Candida krusei MTCC 3020 after 24 hrs; type: functional; conditions: MTCC 3020, 24 h
Procedure, shortened: (§6)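 Broth dilution in Mueller Hinton broth with serial compound concentrations from […]. Overnight Candida cultures added to a final 1.5 × 10^8 CFU/mL (0.5 McFarland). Incubated 24 h at 37 °C, then 10 µL of each tube plated on Mueller Hinton agar for 24 h at 37 °C. MFC taken as the lowest concentration that kills the strain. Run in duplicate.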

Raoultella planticola [13] = assay: Antibacterial activity against Klebsiella planticola MTCC 530 after 24 hrs by well diffusion method; type: functional; conditions: MTCC 530, 24 h; procedure, shortened: as §3
Pseudomonas aeruginosa [14] = assay: Bactericidal activity against Pseudomonas aeruginosa MTCC 2453 after 24 hrs; type: functional; conditions: MTCC 2453, 24 h; procedure, shortened: as §4
Candida albicans [15] = assay: Fungicidal activity against Candida albicans MTCC 854 after 24 hrs; type: functional; conditions: MTCC 854, 24 h; procedure, shortened: as §2
[16] = Antifungal activity against Candida glabrata MTCC 3019 after 24 hrs by well diffusion method; type: functional; conditions: Nakaseomyces glabratus; procedure, shortened: as §1
Candida albicans [17] = assay: Fungicidal activity against Candida albicans MTCC 3018 after 24 hrs; type: functional; conditions: MTCC 3018, 24 h; procedure, shortened: as §2
Staphylococcus aureus [18] = assay: Antibiofilm activity against Staphylococcus aureus MLS16 MTCC 2940 incubated for 24 hrs under static condition by crystal violet staining-based assay; type: functional; procedure, shortened: as §5
Candida albicans [19] = assay: Antifungal activity against Candida albicans MTCC 227 after 24 hrs by well diffusion method; type: functional; conditions: MTCC 227, 24 h; procedure, shortened: as §1
Candida albicans [20] = assay: Fungicidal activity against Candida albicans MTCC 183 after 24 hrs; type: functional; conditions: MTCC 183, 24 h; procedure, shortened: as §2
Candida albicans [21] = assay: Antifungal activity against Candida albicans MTCC 1637 after 24 hrs by well diffusion method; type: functional; conditions: MTCC 1637, 24 h; procedure, shortened: as §1
Candida parapsilosis = assay: Fungicidal activity against Candida parapsilosis MTCC 1744 after 24 hrs; type: functional; conditions: Lodderomyces parapsilosis, MTCC 1744, 24 h; procedure, shortened: as §6

SMILES: CCCCCCCCC[C@H](O)[C@@H](C)N [CLAVAMINOL A]
- MIC (Candida albicans [1]): 15.6 µg/mL (≈ 77.5 µM)
- MFC (Candida albicans [2]): 31.2 µg/mL (≈ 155 µM)
- MIC (Pichia sporocuriosa): 31.2 µg/mL (≈ 155 µM)
- Activity (Micrococcus luteus): Active
- MIC (Candida albicans [3]): 31.2 µg/mL (≈ 155 µM)
- MIC (Pseudomonas aeruginosa [4]): 7.8 µg/mL (≈ 38.7 µM)
- MIC (Staphylococcus aureus [5]): 7.8 µg/mL (≈ 38.7 µM)
- MBC (Raoultella planticola [6]): 15.6 µg/mL (≈ 77.5 µM)
- MIC (Bacillus subtilis): 7.8 µg/mL (≈ 38.7 µM)
- MFC ([Candida] aaseri): 62.5 µg/mL (≈ 310 µM)
- MIC [7]: 7.8 µg/mL (≈ 38.7 µM)
- MIC (Candida albicans [8]): 31.2 µg/mL (≈ 155 µM)
- MIC (Candida albicans [9]): 15.6 µg/mL (≈ 77.5 µM)
- IC50 [10]: 10.8 µM
- MIC (Candida albicans [11]): 31.2 µg/mL (≈ 155 µM)
- IC50 (Raoultella planticola [12]): 8.6 µg/mL (≈ 42.7 µM)
- MFC (Pichia kudriavzevii): 15.6 µg/mL (≈ 77.5 µM)
- MIC (Raoultella planticola [13]): 15.6 µg/mL (≈ 77.5 µM)
- MBC (Pseudomonas aeruginosa [14]): 15.6 µg/mL (≈ 77.5 µM)
- MFC (Candida albicans [15]): 31.2 µg/mL (≈ 155 µM)
- MIC [16]: 15.6 µg/mL (≈ 77.5 µM)
- MFC (Candida albicans [17]): 31.2 µg/mL (≈ 155 µM)
- IC50 (Staphylococcus aureus [18]): 2.2 µg/mL (≈ 10.9 µM)
- MIC (Candida albicans [19]): 31.2 µg/mL (≈ 155 µM)
- MFC (Candida albicans [20]): 62.5 µg/mL (≈ 310 µM)
- MIC (Candida albicans [21]): 31.2 µg/mL (≈ 155 µM)
- MFC (Candida parapsilosis): 62.5 µg/mL (≈ 310 µM)
